Measured values from the array DNA melting data of Ke et al. (doi:10.1101/2024.01.08.574731).

How the values were obtained:
[1] = folding enthalpy; higher = less favourable; fluorescence melt of hairpins on a sequencing array, two-state fit; conditions: sodium 0.088 M
Procedure, shortened: (§1)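 Bootstrapped two-state fits yielded melting temperature and folding enthalpy for library hairpins. Cy3 fluorescence, with annealed Cy3 and quencher oligos, was imaged on a sequenced MiSeq flow cell in 50 mM Na-HEPES pH 8.0, 25 mM NaCl in 2.5 °C steps up to 60 °C, and normalised to pre-quench Cy3 and to control constructs. Four replicates were combined by inverse variance, and fitted temperatures were raised by 9.35 °C to match UV melts.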

[2] = melting temperature; fluorescence melt of hairpins on a sequencing array, two-state fit, raised by 9.35 °C to match UV melts; conditions: sodium 0.088 M
Procedure, shortened: as §1

Row | Sequence | folding enthalpy [1] [kcal/mol] | Tm [2] [°C]
1 | GGCAGCGGAAACGCTGTC (.(((((....))))).) | -17.6 | 67.2
2 | GAAAGCGGAAACGCTTTC (((((((....))))))) | -41 | 65.5
3 | GATGTGGGAAACCATATC (((.(((....))).))) | -41.5 | 43.2
4 | GCCGCCGCGAAAGCGGGC (((..(((....)))))) | -5.71 | 64
5 | GCAGCCGAAAGGCATGC ((((((....))).))) | -19.6 | 62
6 | GAGCACGAAAGTGTTCTC ((((((....)))..))) | -25.5 | 52.1
7 | GATCGTAGAAACGATC ((((((....)))))) | -35.2 | 51.1
8 | GTCGACGGAAACACCGAC ((((..(....)..)))) | -24.8 | 31.6
9 | GACAGCACGAAAGTGGTC (((..(((....)))))) | -13.7 | 36
10 | GATCACAGCCGTGATC ((((((....)))))) | -44.6 | 57.8
11 | GCGTGTCTACGC ((((....)))) | -25.8 | 57.8
12 | GGTTCGGGAAACTGGACC (((.(.(....).).))) | -29.2 | 41.2
13 | GTAGGAGGAAACTTCTAC ((((.((....)).)))) | -27 | 37.4
14 | GCCATTGGAAACAATGAC (.(((((....))))).) | -19.1 | 38.8
15 | GGCGTGGGAAACCACGTC (.(((((....))))).) | -21.1 | 62.3
16 | GGATAATCGAAAGATTCC (((..(((....)))))) | -14 | 27.6
17 | GACTATGAAAATAGTC ((((((....)))))) | -32.8 | 49.5
18 | GGAAATGGAAACATCTCC (((.(((....))).))) | -9.93 | 25.1
19 | CGCAGCCGGAAACGGGCG (((..(((....)))))) | -20 | 47.9
20 | GGCCGTCGAAAGACAGCC (((.(((....))).))) | -35.1 | 58.4
21 | GCTTAACCGAAAGGTAGC (((..(((....)))))) | -19 | 42.2
22 | GGTAGCGAAAGCTTCACC ((((((....)))..))) | -13.8 | 34.4
23 | GTCGTCGAAAGACTAGAC ((((((....)))..))) | -18.4 | 42.5
24 | GCAGGGCGAAAGCGCGGC ((.(.((....)).).)) | -29.2 | 62.9

Row | Sequence | folding enthalpy [1] [kcal/mol] | Tm [2] [°C]
25 | GACCTAGGAAACCAGGTC (((((.(....).))))) | -35.3 | 45
26 | GCAACGCGAAAGCTTGGC ((.(.((....)).).)) | -11.5 | 38.5
27 | GATCCGACGGCGGATC ((((((....)))))) | -48 | 57.8
28 | GAACTCGGAAACGAGTTC (((((((....))))))) | -40.9 | 67
29 | GGTAACGAAAGTTGACC ((((((....))).))) | -20.6 | 39.2
30 | GATCCGAAGTCGGATC ((((((....)))))) | -39.9 | 56.2
31 | GTATAACGAAAGTTCTAC (((.(((....))).))) | -20 | 31.1
32 | GTCGATGGAAACATCGGC (.(((((....))))).) | -42.2 | 56.1
33 | GACTATGCGAAAGCAGTC (((..(((....)))))) | -15.3 | 44
34 | GGCTAGTCGAAAGACGCC (((..(((....)))))) | -19.9 | 52.3
35 | GACGCGGGAAACCGTGTC (((.(((....))).))) | -39.4 | 58.2
36 | GATCGATGCTCGATC ((((((...)))))) | -37 | 51.8
37 | GATCGCCAGCGCGATC ((((((....)))))) | -33.3 | 63.7
38 | GCCAAGCGAAAGCCAGGC (((..((....))..))) | -22.2 | 54.5
39 | GATCACTGTGGTGATC ((((((....)))))) | -45.6 | 59.4
40 | GTGCGTACGAAAGTACAC (((..(((....)))))) | -10.5 | 54.1
41 | GATCCCGAAAGGGCGATC ((((((....)))..))) | -12.2 | 31.9
42 | GGCCATGGAAACATAGCC (((.(((....))).))) | -31.5 | 40.8
43 | GCAACTGGAAACGGTTGC (((((.(....).))))) | -45.2 | 54.2
44 | CGACCGGAAACGGCCTCG ((((((....)))..))) | -11.9 | 30.2
45 | GGGCGAGCGAAAGCTCCC (((..(((....)))))) | -13.1 | 50.5
46 | GGGATTGGAAACAGTTCC ((.(.((....)).).)) | -16.6 | 34.3
47 | GGTCGGGGAAACCCGGCC ((.((((....)))).)) | -42.7 | 66.2
48 | GGCAACGAAAGTTACGCC ((((((....)))..))) | -24.2 | 44.4

Row | Sequence | folding enthalpy [1] [kcal/mol] | Tm [2] [°C]
49 | GACACGGAAACGTGTC ((((((....)))))) | -34.9 | 67.7
50 | GTGGATCGAAAGATTCAC (((.(((....))).))) | -38.2 | 53.8
51 | GGCTACCGAAAGGTCGCC (((.(((....))).))) | -39.2 | 58.6
52 | GGCATAGGAAACTATGCC (((((((....))))))) | -39.5 | 64.9
53 | GATCGAACTGTCGATC ((((((....)))))) | -31.1 | 49.2
54 | GGAATTGGAAACAATTTC (.(((((....))))).) | -32.8 | 39.5
55 | GTGCTAGGAAACCAGCAC (((((.(....).))))) | -37 | 49.9
56 | GATCGGGGAAACCTGGTC ((.(.((....)).).)) | -22.6 | 36.3
57 | GGTGCTCGAAAGAGTACC (((.(((....))).))) | -45.9 | 60
58 | GTAGCTGCGAAAGCATAC (((..(((....)))))) | -10.1 | 31.3
59 | GTCAACGAAAGTTGCGAC ((((((....)))..))) | -17.7 | 46.6
60 | GATCGGTTTACCGATC ((((((....)))))) | -37.4 | 68.6
61 | GCGTTTGCACGC ((((....)))) | -19.1 | 54.3
62 | GAACACGAAAGTGGCTTC ((((((....)))..))) | -23 | 45.4
63 | GTGAACGAAAGTTCGCAC ((((((....)))..))) | -16.4 | 51.3
64 | GGACTCGAAAGAGCTCC ((((((....))).))) | -26 | 45
65 | GCGATAATCGC ((((...)))) | -20.7 | 44.4
66 | CAGGTGAAAACCTG (((((....))))) | -24.5 | 53
67 | GAGTCCGAAAGGATCTC ((((((....))).))) | -31 | 50
68 | GCGAGAAGTCGC ((((....)))) | -18.3 | 50.2
69 | GGGCCTCGAAAGAGCCCC (((.(((....))).))) | -15.7 | 57.2
70 | GCTAAGGGAAACCTCAGC (((.(((....))).))) | -27.4 | 34.2
71 | GCGTTCCACGC ((((...)))) | -25.3 | 59.7
72 | GATCGATACTTCGATC ((((((....)))))) | -57.9 | 53

Row | Sequence | folding enthalpy [1] [kcal/mol] | Tm [2] [°C]
73 | GGACACGAAAGTGCGTCC ((((((....)))..))) | -18.2 | 40.5
74 | GTCTTACCGAAAGGTGAC (((..(((....)))))) | -13.9 | 35.7
75 | GATCCACCCTGGATC ((((((...)))))) | -33.8 | 51
76 | GCATTGCGAAAGCCCTGC (((..((....))..))) | -14.6 | 34.5
77 | GTGGGGGAAACCCCAC ((((((....)))))) | -31.9 | 68
78 | GGACTCTCGAAAGAGTCC (((..(((....)))))) | -42.7 | 60.9
79 | GCTCAACGAAAGTTAGC (((.(((....)))))) | -22.2 | 41.1
80 | GTTTCCGAAAGGATGAAC ((((((....)))..))) | -8.12 | 25.8
81 | GGTTACGAAAGTACACC ((((((....))).))) | -22.7 | 42.2
82 | GTGTGCGGAAACGCACGC (.(((((....))))).) | -16.4 | 66
83 | GGATTTGGAAACAAATCC (((((((....))))))) | -44.3 | 58.2
84 | ATCCCGAAAGGGAT (((((....))))) | -29.1 | 60.9
85 | GGAGAAGCGAAAGCTTCC (((..(((....)))))) | -9.26 | 42.7
86 | GATCGTCAATACGATC ((((((....)))))) | -39.2 | 54.6
87 | GATCGACCTGTCGATC ((((((....)))))) | -40.3 | 65
88 | GTCTTCGAAAGAAGGGAC ((((((....)))..))) | -14.1 | 32.9
89 | GTCAGAGGAAACTCCGAC (((.(((....))).))) | -25.3 | 34.7
90 | AAGATGAAAATCTT (((((....))))) | -8.93 | 28.4
91 | GGTGTGGAAACACACC ((((((....)))))) | -30.2 | 66.6
92 | GATCGTTTGCACGATC ((((((....)))))) | -27 | 54.7
93 | GGTCCGCGAAAGCGCACC (((.(((....))).))) | -20.9 | 48.3
